Data as given in ChEMBL document CHEMBL1144718, “Novel 3-aroylpyrazolo[5,1-c][1,2,4]benzotriazine 5-oxides 8-substituted, ligands at GABAA/benzodiazepine receptor complex: synthesis, pharmacological and molecular modeling studies” (Bioorg Med Chem, 2008).
The source made the active and inactive calls. The calls are words filed in the database; no cut-off is given here.

Key:
[1] = system: Mus musculus; test: Effect on motor coordination in CD1 Albino mouse assessed as number of falls in 30 secs at 10 mg/kg, po after 30 mins by rotarod test relative to control; format: functional
How it was run: (§1)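 Rota-rod at 16 rpm in male CD-1 mice after po dosing in 1% CMC; number of falls in 30 s counted at 15, 30, 45 and 60 min post-administration.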

[2] = system: Mus musculus; test: Effect on motor coordination in CD1 Albino mouse assessed as number of falls in 30 secs at 30 mg/kg, po after 30 mins by rotarod test relative to control; format: functional; how it was run: as §1
[3] = system: Mus musculus; test: Effect on motor coordination in CD1 Albino mouse assessed as number of falls in 30 secs at 3 mg/kg, po after 30 mins by rotarod test; format: functional; how it was run: as §1
[4] = Displacement of [3H]flumazenil from GABAA/BzR complex in bovine cerebral cortex membrane; format: cell membranes, Bos taurus
How it was run: (§2)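 Bovine cerebral cortex membranes in 50 mM Tris-citrate pH 7.4 incubated with [3H]Ro15-1788 (1–2 nM) for 1 h at 4 °C to equilibrium; nonspecific binding with 10^-5 M diazepam; DMSO ≤1%. Ki from ≥6 concentrations (10^-9–10^-5 M) by curve fitting and Cheng–Prusoff; percent inhibition at 10 µM; five determinations, triplicate.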

[5] = system: Mus musculus; test: Sedative activity in CD1 albino mouse assessed as reduction of curiosity at 3 mg/kg, po after 30 mins by hole-board test; format: functional, organism-based; design: dose 3 mg/kg
How it was run: (§3)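 Hole-board: male CD-1 mice given compound po (1% CMC) and placed individually on the board 30 min later, free to explore panel and holes for 5 min; spontaneous motility and exploration (panel and hole movements) scored.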

[6] = system: Mus musculus; test: Anticonvulsant activity against pentylenetetrazole-induced seizure in CD1 Albino mouse assessed as convulsant latency at 3 mg/kg, po after 30 mins; format: functional
How it was run: (§4)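 Male CD-1 mice (22–24 g), compound suspended in 1% CMC (sonicated) given po in 10 ml/kg; 30 min later PTZ 90 mg/kg sc (in saline). Latency (s) to shock and to convulsions recorded; clonic generalized convulsions counted over 30 min.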

[7] = system: Mus musculus; test: Anticonvulsant activity against pentylenetetrazole-induced seizure in CD1 Albino mouse assessed as convulsant latency at 10 mg/kg, po after 30 mins; format: functional; how it was run: as §4
[8] = system: Mus musculus; test: Sedative activity in CD1 albino mouse assessed as reduction of curiosity at 30 mg/kg, po after 30 mins by hole-board test; format: functional, organism-based; design: dose 30 mg/kg; how it was run: as §3
[9] = organism: Bos taurus; test: Displacement of [3H]flumazenil from GABAA/BzR complex in bovine cerebral cortex membrane at 10 uM; format: cell membranes; how it was run: as §2
[10] = system: Mus musculus; test: Anticonvulsant activity against pentylenetetrazole-induced seizure in CD1 Albino mouse assessed as shock latency at 10 mg/kg, po after 30 mins; format: functional; how it was run: as §4
[11] = system: Mus musculus; test: Sedative activity in CD1 albino mouse assessed as reduction of spontaneous motility at 10 mg/kg, po after 30 mins by hole-board test; format: functional, organism-based; design: dose 10 mg/kg; how it was run: as §3
[12] = system: Mus musculus; test: Anxiolytic effect in CD1 albino mouse at 10 mg/kg, po after 30 mins by light-dark box test; format: functional, organism-based; design: dose 10 mg/kg
How it was run: (§5)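 Male CD-1 mice (22–24 g); test agent po in 1% CMC, 30 min before a light/dark box session; time (s) spent in the illuminated compartment measured. Means ± SEM of 14–21 mice.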

[13] = system: Mus musculus; test: Sedative activity in CD1 albino mouse assessed as reduction of explorative activity at 30 mg/kg, po after 30 mins by hole-board test; format: functional, organism-based; design: dose 30 mg/kg; how it was run: as §3
[14] = system: Mus musculus; test: Anticonvulsant activity against pentylenetetrazole-induced seizure in CD1 Albino mouse assessed as convulsant latency at 30 mg/kg, po after 30 mins; format: functional; how it was run: as §4
[15] = system: Mus musculus; test: Sedative activity in CD1 albino mouse assessed as reduction of explorative activity at 10 mg/kg, po after 30 mins by hole-board test; format: functional, organism-based; design: dose 10 mg/kg; how it was run: as §3
[16] = organism: Mus musculus; test: Reversal of anxiolytic effect in CD1 albino mouse by light-dark box test in presence of flumazenil; format: functional, organism-based
How it was run: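 Light/dark box in male CD-1 mice: compound po (1% CMC) 30 min before test, with flumazenil given ip at […] in saline; time (s) in illuminated compartment recorded. Means ± SEM of 14–21 mice.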

[17] = system: Mus musculus; test: Effect on ethanol-induced sleeping time in CD1 Albino mouse assessed as increase in duration of loss of righting reflex at 30 mg/kg, po after 30 mins; format: functional, organism-based; design: dose 30 mg/kg
How it was run: (§6)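 Male CD-1 mice dosed po (1% CMC suspension); ethanol 4 g/kg ip given 30 min after the compound. Sleep time taken as duration of loss of righting reflex, end-point 150 min.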

[18] = system: Mus musculus; test: Sedative activity in CD1 albino mouse assessed as reduction of explorative activity at 3 mg/kg, po after 30 mins by hole-board test; format: functional, organism-based; design: dose 3 mg/kg; how it was run: as §3
[19] = system: Mus musculus; test: Effect on ethanol-induced sleeping time in CD1 Albino mouse assessed as increase in duration of loss of righting reflex at 10 mg/kg, po after 30 mins; format: functional, organism-based; design: dose 10 mg/kg; how it was run: as §6
[20] = system: Mus musculus; test: Sedative activity in CD1 albino mouse assessed as reduction of spontaneous motility at 30 mg/kg, po after 30 mins by hole-board test; format: functional, organism-based; design: dose 30 mg/kg; how it was run: as §3
[21] = system: Mus musculus; test: Increase in learning and memory performance in CD1 albino mouse at 10 mg/kg, po after 24 hrs by passive avoidance test; format: functional, organism-based; design: dose 10 mg/kg
How it was run: (§7)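 Passive avoidance in male CD-1 mice treated po 30 min before training; retention tested 24 h later. Latency to enter the dark compartment measured, maximum 60 s (training) and 180 s (retention). Means ± SEM of 15–18 mice.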

[22] = system: Mus musculus; test: Sedative activity in CD1 albino mouse assessed as reduction of spontaneous motility at 3 mg/kg, po after 30 mins by hole-board test; format: functional, organism-based; design: dose 3 mg/kg; how it was run: as §3
[23] = system: Mus musculus; test: Anticonvulsant activity against pentylenetetrazole-induced seizure in CD1 Albino mouse assessed as shock latency at 3 mg/kg, po after 30 mins; format: functional; how it was run: as §4
[24] = system: Mus musculus; test: Effect on ethanol-induced sleeping time in CD1 Albino mouse assessed as increase in duration of loss of righting reflex at 3 mg/kg, po after 30 mins; format: functional, organism-based; design: dose 3 mg/kg; how it was run: as §6
[25] = system: Mus musculus; test: Anxiolytic effect in CD1 albino mouse at 3 mg/kg, po after 30 mins by light-dark box test; format: functional, organism-based; design: dose 3 mg/kg; how it was run: as §5
[26] = system: Mus musculus; test: Increase in learning and memory performance in CD1 albino mouse at 3 mg/kg, po after 24 hrs by passive avoidance test; format: functional, organism-based; design: dose 3 mg/kg; how it was run: as §7
[27] = system: Mus musculus; test: Anticonvulsant activity against pentylenetetrazole-induced seizure in CD1 Albino mouse assessed as shock latency at 30 mg/kg, po after 30 mins; format: functional; how it was run: as §4
[28] = system: Mus musculus; test: Amnesic activity in CD1 albino mouse at 1 mg/kg, ip; format: functional, organism-based; design: dose 1 mg/kg
How it was run: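 Male CD-1 mice (22–24 g) given drug ip in 0.9% saline at 10 ml/kg. Passive-avoidance training followed treatment, and retention was tested 24 h later. Read-out was latency to enter the dark compartment in both sessions, capped at 60 s (training) and 180 s (retention). Means ± SEM of 15–18 mice.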

[29] = system: Mus musculus; test: Sedative activity in CD1 albino mouse assessed as reduction of spontaneous motility at 3 mg/kg, ip after 20 mins by hole-board test; format: functional, organism-based; design: dose 3 mg/kg
How it was run: (§8)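 Hole-board test in male CD-1 mice (22–24 g) after an ip dose in saline (10 ml/kg). Each mouse explored the panel and holes alone for 5 min. Spontaneous motility was scored as panel movements and curiosity as exploration of the holes.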

[30] = system: Mus musculus; test: Anticonvulsant activity against pentylenetetrazole-induced seizure in CD1 Albino mouse assessed as convulsant latency at 1 mg/kg, ip after 20 mins; format: functional, organism-based; design: dose 1 mg/kg
How it was run: (§9)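 In male CD-1 mice (22–24 g), drug in saline was given ip at 10 ml/kg; the test ran 20 min later. PTZ 90 mg/kg sc was the convulsant. Latency (s) to shock and to convulsions was scored, and clonic generalized convulsions were counted over 30 min. Significance was set at P < 0.05 versus controls.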

[31] = system: Mus musculus; test: Anticonvulsant activity against pentylenetetrazole-induced seizure in CD1 Albino mouse assessed as shock latency at 1 mg/kg, ip after 20 mins; format: functional, organism-based; design: dose 1 mg/kg; how it was run: as §9
[32] = system: Mus musculus; test: Sedative activity in CD1 albino mouse assessed as reduction of curiosity at 3 mg/kg, ip after 20 mins by hole-board test; format: functional, organism-based; design: dose 3 mg/kg; how it was run: as §8

CCOc1ccc2c(c1)n1ncc(C(=O)c3ccco3)c1n[n+]2[O-]
Activity [1]: 0.8 count | Activity [2]: 0.6 count | Activity [3]: 0.6 count | Ki [4]: 28 nM | Activity [5]: Active | Activity [6]: 328.5 s | Activity [7]: 488.2 s | Activity [8]: Active

Cn1ccc(C(=O)c2cnn3c2n[n+]([O-])c2ccc(Cl)cc23)c1
Ki [4]: 380 nM

O=C(c1ccsc1)c1cnn2c1n[n+]([O-])c1ccc(Cl)cc12
Ki [4]: 121 nM

O=C(c1cccnc1)c1cnn2c1n[n+]([O-])c1ccc(Cl)cc12
Ki [4]: 2400 nM

Cn1cccc1C(=O)c1cnn2c1n[n+]([O-])c1ccc(Cl)cc12
Ki [4]: 5200 nM

O=Cc1cnn2c1n[n+]([O-])c1ccc(Cl)cc12
inhibition [9]: 64%

O=C(c1ccc2c(c1)OCO2)c1cnn2c1n[n+]([O-])c1ccc(Cl)cc12
Ki [4]: 2900 nM

CC(=O)c1cnn2c1n[n+]([O-])c1ccc(Cl)cc12
Ki [4]: 551 nM

CCOc1ccc2c(c1)n1ncc(C(=O)c3ccc(OC)cc3)c1n[n+]2[O-]
Ki [4]: 919 nM

CCOc1ccc2c(c1)n1ncc(C(=O)c3cccs3)c1n[n+]2[O-]
Ki [4]: 45 nM

O=C(c1ccc[nH]1)c1cnn2c1n[n+]([O-])c1ccc(Cl)cc12
Activity [10]: 264.7 s | Activity [11]: inactive | Activity [1]: 1.2 count | Activity [2]: 0.8 count | Activity [12]: Active | Activity [3]: 0.6 count | Activity [13]: Active | Activity [14]: 535.2 s | Activity [15]: inactive | Activity [16]: inactive | Activity [17]: Active | Activity [18]: inactive | Ki [4]: 4 nM | Activity [19]: Active | Activity [20]: Active | Activity [21]: Active | Activity [22]: inactive | Activity [23]: 297.5 s | Activity [24]: Active | Activity [25]: inactive | Activity [26]: Active | Activity [6]: 498.8 s | Activity [7]: 647.8 s | Activity [27]: 329.6 s

CCOc1ccc2c(c1)n1ncc(C(=O)c3cccnc3)c1n[n+]2[O-]
Ki [4]: 2000 nM

COc1ccc(C(=O)c2cnn3c2n[n+]([O-])c2ccc(Cl)cc23)cc1
Ki [4]: 1240 nM

CN1C(=O)CN=C(c2ccccc2)c2cc(Cl)ccc21 [DIAZEPAM]
Activity [28]: Active | Activity [29]: Active | Activity [30]: inactive | Activity [31]: inactive | Ki [4]: 10 nM | Activity [32]: Active

CCOc1ccc2c(c1)n1ncc(C(=O)c3cccn3C)c1n[n+]2[O-]
Ki [4]: 819 nM
